Rows were chosen to be rich in hits. Some 1.8% of all compounds tested hit in one or more screens of this group.
M5 PAM: human M5 muscarinic receptor positive allosteric modulators, primary screen, CHO-K1 cells, Fluo-8 calcium fluorescence; CHO-K1 hM5, ACh EC20 PAM; 0% = ACh EC20, 100% = ACh EC100; activation, % at 3 µM; actives 0.3% (n = 360,000); AID 624038, 2012;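 active = activation above the run cutoff, the mean activation of all test compounds plus 3 SD, cut at about 18% in these data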
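System – CHO-K1 hM5 cells · Compound – 3 µM, single dose · Incubation – compound preincubation 140 s before EC20 acetylcholine addition · Technique – Fluo-8 calcium fluorescence · Measure – Max/basal fluorescence ratio as % of EC20–EC100 ACh window · Benchmarks – low control EC20 acetylcholine (0%), high control EC100 acetylcholine (100%) · Replication – singlicate, one well per test compound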
M5 antag: human M5 muscarinic receptor antagonists, primary screen, CHO cells, Fluo-8 calcium fluorescence; inhibition, % at 3 µM; CHO-hM5 cells, ACh EC80; Muscarinic acetylcholine receptor M5 (Homo sapiens), P08912; AID 624040, 2012; actives 0.59% (n = 360,000);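 active = inhibition above a per-plate cutoff, the mean of that plate's test compounds plus 3 SD, cut at about 27% in these data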;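 also: 0% = acetylcholine EC80 with DMSO and 100% = DMSO without agonist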
M4 PAM: human M4 muscarinic receptor positive allosteric modulators, primary screen, CHO-K1 cells, Fluo-8 calcium fluorescence; AID 624126, 2012; activation, % at 3 µM; Muscarinic acetylcholine receptor M4 (Homo sapiens), P08173; CHO-K1 hM4/Gqi5, ACh EC20; 0% = ACh EC20, 100% = maximal ACh; actives 0.4% (n = 360,000);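 active = activation above its plate's cutoff, the mean activation of sample wells plus 3 SD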
Target sequence (P08173 whole entry, looked up): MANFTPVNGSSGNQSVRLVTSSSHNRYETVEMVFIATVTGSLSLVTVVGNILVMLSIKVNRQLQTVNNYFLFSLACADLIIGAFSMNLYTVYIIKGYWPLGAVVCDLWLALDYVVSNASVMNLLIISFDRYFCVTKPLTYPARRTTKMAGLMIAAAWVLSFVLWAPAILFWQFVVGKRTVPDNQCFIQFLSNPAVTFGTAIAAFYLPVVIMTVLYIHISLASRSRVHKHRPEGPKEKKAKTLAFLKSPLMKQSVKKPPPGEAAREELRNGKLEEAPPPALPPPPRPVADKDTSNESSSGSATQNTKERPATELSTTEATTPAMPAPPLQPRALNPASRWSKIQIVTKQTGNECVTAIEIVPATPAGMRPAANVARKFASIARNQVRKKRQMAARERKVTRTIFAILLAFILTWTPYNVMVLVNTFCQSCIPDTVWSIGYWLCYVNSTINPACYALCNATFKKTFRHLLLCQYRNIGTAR
M5 ag: human M5 muscarinic receptor agonists, primary screen, CHO-K1 cells, Fluo-8 calcium fluorescence; Muscarinic acetylcholine receptor M5 (Homo sapiens), P08912; CHO-K1 hM5 cells; 0% DMSO wells, 100% maximal acetylcholine response; activation, % at 3 µM; actives 0.19% (n = 360,000); AID 624037, 2012;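 active = activation above the run's mean over test compounds plus 3 SD, cut at about 23% in these data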;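 also: signal is peak over basal fluorescence ratio across the kinetic read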
M4 ag: human M4 muscarinic receptor agonists, primary screen, CHO-K1 cells, Fluo-8 calcium fluorescence; Muscarinic acetylcholine receptor M4 (Homo sapiens), P08173; actives 0.14% (n = 360,000); CHO-K1 hM4/Gqi5; vehicle 0%, full acetylcholine response 100%; activation, % at 3 µM; AID 624127, 2012;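 active = activation above the run mean over all test wells plus 3 SD, cut at about 32% in these data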;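 also: peak over basal fluorescence ratio per well then scaled between controls; 0% = DMSO wells and 100% = acetylcholine at EC100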
CHRM4 antagonist: human M4 muscarinic receptor antagonists, primary screen, CHO cells, Fluo-8 calcium fluorescence; Muscarinic acetylcholine receptor M4 (Homo sapiens), P08173; CHO-hM4 cells, ACh EC80; inhibition, % at 3 µM; actives 0.73% (n = 360,000); AID 624125, 2012;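 active = inhibition above its plate's cutoff, the mean inhibition of sample wells plus 3 SD, cut at about 27% in these data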;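 also: 0% = acetylcholine EC80 with DMSO and 100% = DMSO without agonist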
* hit, by the source's call.

CCN(CC)CCN1c2ccccc2Sc2ccccc21 was read as M5 PAM -18, M5 antag 99*, M4 PAM -18, M5 ag -7, M4 ag 3 and CHRM4 antagonist 89*.
`CSc1ccc(CN2CCN(C(C)C)C(CCO)C2)cc1` (configuration not stated) gave M5 PAM 9, M5 antag -10, M4 PAM -3, M5 ag -4, M4 ag 1 and CHRM4 antagonist 0.
For O=S(=O)(c1cc(Br)ccc1Br)N1CCCCCC1 the results were M5 PAM -1, M5 antag 1, M4 PAM 2, M5 ag -4, M4 ag -3 and CHRM4 antagonist -39.
For CCCNC(=O)Cn1c(=O)/c(=C/c2ccc(-c3ccc([N+](=O)[O-])cc3)o2)s/c1=C\C(=O)C(C)(C)C the results were M5 PAM -9, M5 antag 53*, M4 PAM -7, M5 ag 123*, M4 ag 35* and CHRM4 antagonist 22.
Screening O=C(NN=Cc1c(O)ccc2ccccc12)c1ccncc1 returned M5 PAM -19, M5 antag 9, M4 PAM -2, M5 ag 46*, M4 ag 11 and CHRM4 antagonist -3.
For CCCCn1nnnc1C(c1cccc2ccccc12)N1CCN(C/C=C/c2ccccc2)CC1 (configuration not stated) the results were M5 PAM -23, M5 antag 96*, M4 PAM -17, M5 ag -6, M4 ag 1 and CHRM4 antagonist 84*.
Screening CCOC(=O)C1=C(CC)Nc2ccccc2N/C1=N\S(=O)(=O)c1cccc(C(C)=O)c1 returned M5 PAM -1, M5 antag 3, M4 PAM 8, M5 ag 3, M4 ag 2 and CHRM4 antagonist -9.
CN(C)CC#CCC(O)(c1ccccc1)C1CCCCC1 (configuration not stated) was read as M5 PAM -31, M5 antag 96*, M4 PAM -17, M5 ag -16, M4 ag 3 and CHRM4 antagonist 92*.
CN(C)Cc1csc(NC(=O)Nc2ccccc2C(C)(C)C)n1 was read as M5 PAM -6, M5 antag 11, M4 PAM 0, M5 ag 2, M4 ag 0 and CHRM4 antagonist -9.
NC(=S)NNc1ccnc2cc(Cl)ccc12 was read as M5 PAM 1, M5 antag 12, M4 PAM -6, M5 ag 1, M4 ag 0 and CHRM4 antagonist 7.
`Cc1ccc(C(C)n2cc(C(=O)NCc3cccnc3)nn2)cc1` (configuration not stated) gave M5 PAM 18*, M5 antag -6, M4 PAM 11, M5 ag 5, M4 ag 3 and CHRM4 antagonist -6.
CCN(CC)c1ccc(S(=O)(=O)N2CCOCC2)cc1NC(=O)COC(=O)/C=C/c1ccc(C)o1 was read as M5 PAM -34, M5 antag 31*, M4 PAM -9, M5 ag -2, M4 ag 22 and CHRM4 antagonist 11.
Screening Oc1ccc(Cl)cc1CNCc1ccc(Cl)cc1 returned M5 PAM 0, M5 antag 9, M4 PAM 5, M5 ag 11, M4 ag 8 and CHRM4 antagonist -1.
For CCCCCCCCN1C(=O)[C@H](CC(=O)NCCCOC)C[C@@]2(C(=O)OCC)CCCC=C12 the results were M5 PAM -7, M5 antag -1, M4 PAM 14, M5 ag -1, M4 ag -1 and CHRM4 antagonist -18.
`C#CCOCCOCCOCCNc1nc(N2CCN(C(=O)CCCCCCCCCCNC(=O)[C@@H](CCSC)n3cc(CCO)nn3)CC2)nc(N2CCN(C(=O)CCCCCCCCCCNC(=O)[C@@H]([C@H](C)O)n3cc(C)nn3)CC2)n1` gave M5 PAM -8, M5 antag 27*, M4 PAM -5, M5 ag 2, M4 ag 3 and CHRM4 antagonist 12.
Screening C[C@@H]1COc2cccc(N3CCN(Cc4ccccc4F)CC3)c2S(=O)(=O)N1 returned M5 PAM 0, M5 antag -5, M4 PAM 6, M5 ag 2, M4 ag 4 and CHRM4 antagonist -11.
For COc1ccc(-n2nc(C(=O)NCC(=O)NCCC3=CCCCC3)c3ccccc3c2=O)cc1 the results were M5 PAM -4, M5 antag 4, M4 PAM -3, M5 ag -2, M4 ag 9 and CHRM4 antagonist -13.
CCOC(=O)c1cnc2c(C(=O)OC)cccc2c1NCCN1CCOCC1 was read as M5 PAM 7, M5 antag -4, M4 PAM 10, M5 ag 0, M4 ag 0 and CHRM4 antagonist -1.
CCN(c1ccc(C)cc1)S(=O)(=O)c1nnc(NC(=O)c2ccco2)s1 was read as M5 PAM -5, M5 antag -1, M4 PAM 20*, M5 ag -4, M4 ag 3 and CHRM4 antagonist -44.
For COc1ccc(C(=O)Nc2ccccc2C(=O)NCC2CCCO2)cc1 (configuration not stated) the results were M5 PAM -5, M5 antag 7, M4 PAM 6, M5 ag 0, M4 ag 7 and CHRM4 antagonist -2.
For CCN(CC)S(=O)(=O)c1ccc(C(=O)Nc2c3c(nn2C(C)(C)C)CS(=O)(=O)C3)cc1 the results were M5 PAM 2, M5 antag -1, M4 PAM 10, M5 ag -2, M4 ag 2 and CHRM4 antagonist 27*.
For C(=C\c1ccccc1)/CN1CCN(C(c2ccccc2)c2nnnn2C2CCCC2)CC1 (configuration not stated) the results were M5 PAM -22, M5 antag 44*, M4 PAM -14, M5 ag -8, M4 ag 4 and CHRM4 antagonist 14.
`Cc1cc(F)ccc1-c1cc(C(=O)NCc2ccc(C(F)(F)F)cc2)[nH]n1` gave M5 PAM 1, M5 antag 5, M4 PAM -4, M5 ag 33*, M4 ag 20 and CHRM4 antagonist -7.
CCCCCc1ccc(CC(=O)Nn2c(C)nc3ccccc3c2=O)cc1 was read as M5 PAM 0, M5 antag 5, M4 PAM 0, M5 ag 6, M4 ag 7 and CHRM4 antagonist 7.
